In ChEMBL document CHEMBL1122180, “Potential histamine H2-receptor antagonists. 4. Benzylhistamines” (J Med Chem, 1982):
Blank lines part the entries; values can stand above or below the molecule they belong to. Active and inactive are the calls of the source. No cut-off for these calls is given here.

Key:
[1] = target: Histamine H2 receptor (Rattus norvegicus) (UniProt P25102); experiment: In vivo antagonist activity against histamine H2-receptor in lumen-perfused stomach of atropinized (1 mg/kg) anesthetized rat gastric secretion at 128 ug/kg; -ve; format: functional, organism-based
[2] = target: Histamine H2 receptor (Cavia porcellus) (UniProt P47747); experiment: Antagonist activity was measured for histamine H2-receptor in guinea pig atrium; -ve; 486 uM/L; format: functional, tissue-based; conditions: Cardiac atrium
Method in brief: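 Isolated guinea pig right atrium with propranolol (0.5 μM) present. Compounds tested as antagonists against histamine (0.2–781 μM) at up to 486 μM. Active compounds run at three dose levels (five observations).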

[3] = target: Histamine H2 receptor (Rattus norvegicus) (UniProt P25102); experiment: In vivo agonist activity against histamine H2-receptor in lumen-perfused stomach of atropinized (1 mg/kg) anesthetized rat gastric secretion at 64 ug/kg; -ve; format: functional, organism-based
Method in brief: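 In vivo, urethane-anaesthetised rat given atropine (1 mg kg⁻¹), lumen-perfused stomach, acid secretion as read-out. Compounds given intravenously as single doses and matched against single histamine doses (0.5–1 μM kg⁻¹).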

[4] = target: Histamine H2 receptor (Cavia porcellus) (UniProt P47747); experiment: Agonist activity was measured for histamine H2-receptor in guinea pig atrium; -ve; <0.1% of histamine (781 uM/L); format: functional, tissue-based; conditions: Cardiac atrium
[5] = target: Histamine H1 receptor (Cavia porcellus) (UniProt P31389); experiment: In vitro agonist activity against histamine H1-receptor in guinea pig ileum in the presence of atropine (0.5 uM) relative to histamine; -ve; <0.1% of histamine (781 uM/L); format: functional, tissue-based
Method in brief: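 Isolated guinea pig ileum with atropine (0.5 μM) present. Agonist activity assayed up to 781 μM (0.1% histamine). Activity relative to histamine taken from cumulative dose–response curves. A 2+2 parallel assay was run for one compound.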

[6] = target: Histamine H1 receptor (Cavia porcellus) (UniProt P31389); experiment: In vitro antagonist activity against histamine H1-receptor in guinea pig ileum in the presence of atropine (0.5 uM); format: functional, tissue-based
Method in brief: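 Isolated guinea pig ileum with atropine (0.5 μM) present. Antagonism measured against histamine (0.1–109 μM)-stimulated contraction. Cumulative dose–response curves plotted for active compounds at three dose levels (nine observations).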

[7] = target: Histamine H1 receptor (Cavia porcellus) (UniProt P31389); experiment: In vitro agonist activity against histamine H1-receptor in guinea pig ileum in the presence of atropine (0.5 uM) relative to histamine; format: functional, tissue-based
Method in brief: (§1)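 Isolated guinea pig ileum contraction with atropine (0.5 μM). Agonism tested up to 781 μM (0.1% histamine). Relative activity came from cumulative dose–response curves; one compound was run as a 2+2 parallel assay.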

[8] = target: Histamine H2 receptor (Rattus norvegicus) (UniProt P25102); experiment: In vivo agonist activity against histamine H2-receptor in lumen-perfused stomach of atropinized (1 mg/kg) anesthetized rat gastric secretion; format: functional, organism-based
Method in brief: (§2)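 Urethane-anesthetized rat, atropinized (1 mg kg⁻¹), lumen-perfused stomach, acid output. Single intravenous doses of compound matched against histamine doses (0.5–1 μM kg⁻¹). Potency relative to histamine compared on peak responses.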

[9] = target: Histamine H2 receptor (Cavia porcellus) (UniProt P47747); experiment: Antagonist activity was measured for histamine H2-receptor in guinea pig atrium; 486 uM/L; format: functional, tissue-based; conditions: Cardiac atrium
Method in brief: (§3)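 Guinea pig right atrium in vitro, propranolol (0.5 μM) present. Test compounds given up to 486 μM against histamine (0.2–781 μM). Any active compound was run at three dose levels (five observations).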

[10] = target: Histamine H2 receptor (Rattus norvegicus) (UniProt P25102); experiment: In vivo antagonist activity against histamine H2-receptor in lumen-perfused stomach of atropinized (1 mg/kg) anesthetized rat gastric secretion at 256 ug/kg; -ve; format: functional, organism-based
[11] = target: Histamine H2 receptor (Rattus norvegicus) (UniProt P25102); experiment: In vivo agonist activity against histamine H2-receptor in lumen-perfused stomach of atropinized (1 mg/kg) anesthetized rat gastric secretion at 256 ug/kg; -ve; format: functional, organism-based; method in brief: as §2
[12] = target: Histamine H2 receptor (Rattus norvegicus) (UniProt P25102); experiment: In vivo agonist activity against histamine H2-receptor in lumen-perfused stomach of atropinized (1 mg/kg) anesthetized rat gastric secretion at 512 ug/kg; -ve; format: functional, organism-based; method in brief: as §2
[13] = target: Histamine H2 receptor (Rattus norvegicus) (UniProt P25102); experiment: In vivo antagonist activity against histamine H2-receptor in lumen-perfused stomach of atropinized (1 mg/kg) anesthetized rat gastric secretion at 512 ug/kg; -ve; format: functional, organism-based
[14] = target: Histamine H2 receptor (Cavia porcellus) (UniProt P47747); experiment: Agonist activity was measured for histamine H2-receptor in guinea pig atrium; format: functional, tissue-based; conditions: Cardiac atrium
[15] = target: Histamine H1 receptor (Cavia porcellus) (UniProt P31389); experiment: In vitro agonist activity against histamine H1-receptor in guinea pig ileum in the presence of atropine (0.5 uM) relative to histamine.; format: functional, tissue-based; method in brief: as §1
[16] = target: Histamine H1 receptor (Cavia porcellus) (UniProt P31389); experiment: In vitro antagonist activity against histamine H1-receptor in guinea pig ileum in the presence of atropine (0.5 uM).; format: functional, tissue-based
Method in brief: (§4)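 Guinea pig ileum in vitro with atropine (0.5 μM) present. Compounds tested against histamine-stimulated contraction (histamine 0.1–109 μM). Cumulative dose–response curves plotted for active compounds at three dose levels (nine observations); pA2 derived.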

[17] = target: Histamine H2 receptor (Cavia porcellus) (UniProt P47747); experiment: Agonist activity was measured for histamine H2-receptor in guinea pig atrium.; format: functional, tissue-based; conditions: Cardiac atrium
[18] = target: Histamine H2 receptor (Rattus norvegicus) (UniProt P25102); experiment: In vivo antagonist activity against histamine H2-receptor in lumen-perfused stomach of atropinized (1 mg/kg) anesthetized rat gastric secretion at 187 ug/kg; weak inhibition; format: functional, organism-based; conditions: filed as antagonist
[19] = target: Histamine H2 receptor (Rattus norvegicus) (UniProt P25102); experiment: In vivo agonist activity against histamine H2-receptor in lumen-perfused stomach of atropinized (1 mg/kg) anesthetized rat gastric secretion at 128 ug/kg; -ve; format: functional, organism-based; method in brief: as §2
[20] = target: Histamine H1 receptor (Cavia porcellus) (UniProt P31389); experiment: In vitro agonist activity against histamine H1 receptor in guinea pig ileum in the presence of atropine (0.5 uM) relative to histamine; -ve; <0.1% of histamine (781 uM/L); format: functional, tissue-based; method in brief: as §1
[21] = target: Histamine H2 receptor (Cavia porcellus) (UniProt P47747); experiment: Antagonist activity was measured for histamine H2-receptor in guinea pig atrium.; format: functional, tissue-based; conditions: Cardiac atrium; method in brief: as §3
[22] = target: Histamine H1 receptor (Cavia porcellus) (UniProt P31389); experiment: In vitro antagonist activity against histamine H1 receptor in guinea pig ileum in the presence of atropine (0.5 uM); format: functional, tissue-based; method in brief: as §4
[23] = target: Histamine H2 receptor (Rattus norvegicus) (UniProt P25102); experiment: In vivo agonist activity against histamine H2-receptor in lumen-perfused stomach of atropinized (1 mg/kg) anesthetized rat gastric secretion at 187 ug/kg; -ve; format: functional, organism-based; method in brief: as §2
[24] = target: Histamine H2 receptor (Cavia porcellus) (UniProt P47747); experiment: Antagonist activity was measured for histamine H2-receptor in guinea pig atrium; -ve; format: functional, tissue-based; conditions: Cardiac atrium; method in brief: as §3

Chain of Histamine H2 receptor (Cavia porcellus) (P47747 whole entry, the tested form may be a part): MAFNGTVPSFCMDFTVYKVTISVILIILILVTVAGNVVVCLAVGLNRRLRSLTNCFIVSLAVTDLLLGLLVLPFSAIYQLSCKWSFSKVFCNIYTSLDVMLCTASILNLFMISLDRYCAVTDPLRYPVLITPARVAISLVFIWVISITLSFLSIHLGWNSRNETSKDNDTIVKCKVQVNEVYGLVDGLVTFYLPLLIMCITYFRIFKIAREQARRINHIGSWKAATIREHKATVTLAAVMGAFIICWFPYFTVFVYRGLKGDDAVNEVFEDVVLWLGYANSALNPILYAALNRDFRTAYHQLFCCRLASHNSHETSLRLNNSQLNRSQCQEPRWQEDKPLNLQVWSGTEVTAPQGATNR
Chain of Histamine H2 receptor (Rattus norvegicus) (P25102 whole entry, the tested form may be a part): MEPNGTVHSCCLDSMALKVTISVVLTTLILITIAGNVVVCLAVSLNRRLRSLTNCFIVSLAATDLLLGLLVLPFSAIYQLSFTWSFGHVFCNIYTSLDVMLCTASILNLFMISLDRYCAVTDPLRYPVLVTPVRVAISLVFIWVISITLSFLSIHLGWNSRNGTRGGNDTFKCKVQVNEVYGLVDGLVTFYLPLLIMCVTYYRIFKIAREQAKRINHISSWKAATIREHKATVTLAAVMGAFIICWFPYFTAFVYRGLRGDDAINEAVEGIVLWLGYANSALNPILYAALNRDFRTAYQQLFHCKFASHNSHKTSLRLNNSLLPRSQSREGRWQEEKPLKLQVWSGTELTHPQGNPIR
Chain of Histamine H1 receptor (Cavia porcellus) (P31389 whole entry, the tested form may be a part): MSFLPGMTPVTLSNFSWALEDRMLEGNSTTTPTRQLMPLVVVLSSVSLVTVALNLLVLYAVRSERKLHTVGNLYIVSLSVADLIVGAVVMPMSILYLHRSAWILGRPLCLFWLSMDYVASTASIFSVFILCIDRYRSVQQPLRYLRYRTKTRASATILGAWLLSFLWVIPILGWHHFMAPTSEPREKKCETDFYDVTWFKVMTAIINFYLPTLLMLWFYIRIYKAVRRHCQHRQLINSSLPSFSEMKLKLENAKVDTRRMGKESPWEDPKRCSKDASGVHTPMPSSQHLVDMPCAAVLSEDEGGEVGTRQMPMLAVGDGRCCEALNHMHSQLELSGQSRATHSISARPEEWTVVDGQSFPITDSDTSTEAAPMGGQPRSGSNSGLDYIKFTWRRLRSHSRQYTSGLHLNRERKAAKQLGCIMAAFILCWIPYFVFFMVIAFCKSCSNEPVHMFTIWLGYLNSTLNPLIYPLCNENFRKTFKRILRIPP

SMILES: NCCc1[nH]cnc1Cc1ccccc1
Antagonist activity [1]: inactive
Antagonist activity [2]: < 3.3
Agonist activity [3]: inactive
Agonist activity [4]: inactive
Agonist activity [5]: inactive
Antagonist activity [6]: 4.4 pA2

Agonist activity [7]: 0.4
Agonist activity [8]: 3
Agonist activity [4]: inactive
Antagonist activity [9]: < 3.3
Antagonist activity [10]: inactive
SMILES: NCCc1cn(Cc2ccccc2)cn1

Antagonist activity [1]: inactive
Agonist activity [11]: inactive
Agonist activity [4]: inactive
Antagonist activity [9]: < 3.3
Agonist activity [5]: inactive
Antagonist activity [6]: 3.6 pA2
SMILES: NCCc1cncn1Cc1ccccc1

Antagonist activity [9]: < 3.3
Agonist activity [12]: inactive
Antagonist activity [13]: inactive
Agonist activity [14]: 1
Agonist activity [15]: 0.1
Antagonist activity [16]: 4 pA2
SMILES: NCC(Cc1ccccc1)c1c[nH]cn1 (centres undefined)

Agonist activity [17]: 0.7
Agonist activity [8]: 0.5
Antagonist activity [9]: < 3.3
Antagonist activity [18]: Partial antagonist
Agonist activity [15]: 0.4
SMILES: c1ccc(CNCCc2c[nH]cn2)cc1

Antagonist activity [1]: inactive
Agonist activity [19]: inactive
Agonist activity [20]: inactive
Agonist activity [4]: inactive
Antagonist activity [21]: 4.35
Antagonist activity [22]: 4.7 pA2
SMILES: NCCc1ncn(Cc2ccccc2)c1Cc1ccccc1

Agonist activity [23]: inactive
Antagonist activity [1]: inactive
Agonist activity [7]: 2.3
Agonist activity [4]: inactive
Antagonist activity [24]: < 3.3
SMILES: NCCc1c[nH]c(Cc2ccccc2)n1
